Experimental data taken from ChEMBL document CHEMBL4130356, “Design, synthesis and 2D QSAR study of novel pyridine and quinolone hydrazone derivatives as potential antimicrobial and antitubercular agents” (Eur J Med Chem, 2017).
Values after ≈ are worked out from the molar mass of the structure shown. Active and inactive are the calls of the source. The calls are words filed in the database; no cut-off is given here.

Columns and labels:
Aspergillus fumigatus [1] = assay: Antimicrobial activity against Aspergillus fumigatus RCMB 02568 after 48 hrs by serial dilution method; assay type: functional; settings: RCMB 02568, 48 h
Procedure, shortened: (§1)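 Serial twofold dilution in microtiter plates starting from a 100 mmol stock in DMSO; final concentrations 125 down to 0.12 […]. Incubated at 28°C and read on a microplate reader after 48 h. Amphotericin B was the reference. Run in triplicate, with the average taken. MIC was the lowest concentration inhibiting growth.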

Aspergillus fumigatus [2] = assay: Antimicrobial activity against Aspergillus fumigatus RCMB 02568 assessed as diameter of zone inhibition at 100 ug/ml after 48 hrs by agar well diffusion assay; assay type: functional; settings: RCMB 02568, 48 h, read-out: DIZ
Procedure, shortened: (§2)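 Agar well diffusion on malt agar plates seeded with the fungus, using 1 cm wells. Plates were held at 4°C for 1 h for diffusion, then incubated at 28°C. Inhibition zone diameters were measured at 48 h. Amphotericin B was the positive control. Run in triplicate, with the mean zone reported.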

Candida albicans [3] = assay: Antimicrobial activity against Candida albicans RCMB 05036 assessed as diameter of zone inhibition at 100 ug/ml after 48 hrs by agar well diffusion assay; assay type: functional; settings: RCMB 05036, 48 h, read-out: DIZ; procedure, shortened: as §2
Streptococcus pneumoniae [4] = assay: Antimicrobial activity against Streptococcus pneumoniae RCMB 010010 assessed as diameter of zone inhibition at 100 ug/ml after 24 hrs by agar well diffusion assay; assay type: functional; settings: RCMB 010010, 24 h, read-out: DIZ
Procedure, shortened: (§3)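 Agar well diffusion on nutrient agar plates seeded with the bacterium, using 1 cm wells. Plates were held at 4°C for 1 h for diffusion, then incubated at 37°C. Inhibition zone diameters were measured at 24 h. Ciprofloxacin was the positive control. Run in triplicate, with the mean zone reported.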

Staphylococcus aureus [5] = assay: Antimicrobial activity against Staphylococcus aureus RCMB 010028 assessed as diameter of zone inhibition at 100 ug/ml after 24 hrs by agar well diffusion assay; assay type: functional; settings: RCMB 010028, 24 h, read-out: DIZ; procedure, shortened: as §3
Escherichia coli [6] = assay: Antimicrobial activity against Escherichia coli RCMB 010052 assessed as diameter of zone inhibition at 100 ug/ml after 24 hrs by agar well diffusion assay; assay type: functional; settings: RCMB 010052, 24 h, read-out: DIZ; procedure, shortened: as §3
Candida albicans [7] = assay: Antimicrobial activity against Candida albicans RCMB 05036 after 48 hrs by serial dilution method; assay type: functional; settings: RCMB 05036, 48 h; procedure, shortened: as §1
Streptococcus pneumoniae [8] = assay: Antimicrobial activity against Streptococcus pneumoniae RCMB 010010 after 24 hrs by serial dilution method; assay type: functional; settings: RCMB 010010, 24 h
Procedure, shortened: as §1, with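 “37°C” for “28°C”, “24” for “48”, “Ciprofloxacin” for “Amphotericin B”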

Staphylococcus aureus [9] = assay: Antimicrobial activity against Staphylococcus aureus RCMB 010028 after 24 hrs by serial dilution method; assay type: functional; settings: RCMB 010028, 24 h
Procedure, shortened: as §1, with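 “37°C” for “28°C”, “24” for “48”, “Ciprofloxacin” for “Amphotericin B”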

Escherichia coli [10] = assay: Antimicrobial activity against Escherichia coli RCMB 010052 after 24 hrs by serial dilution method; assay type: functional; settings: RCMB 010052, 24 h
Procedure, shortened: as §1, with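 “37°C” for “28°C”, “24” for “48”, “Ciprofloxacin” for “Amphotericin B”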

[11] = test system: Mycobacterium tuberculosis; assay: Antimycobacterial activity against Mycobacterium tuberculosis RCMB 010126 clinical isolate after 7 days by MABA; assay type: functional; settings: Mycobacterium tuberculosis, RCMB 010126, 168 h
Procedure, shortened: (§4)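 Inoculum from fresh LJ culture resuspended in 7H9-S broth with casitone, glycerol and OADC, adjusted to McFarland No. 1 and diluted 1:20. Serial two-fold compound dilutions in 7H9-S; isoniazid reference. Incubated 7 days at 37°C in air, then Alamar blue added and incubated overnight. Percent inhibition = 1 − (test well/growth-control mean) × 100; MIC = lowest concentration preventing blue-to-pink change.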

[12] = test system: Mycobacterium tuberculosis; assay: Antimycobacterial activity against Mycobacterium tuberculosis RCMB 010126 clinical isolate assessed as inhibition zone after 7 days by MABA; assay type: functional; procedure, shortened: as §4
WI-38 = assay: Cytotoxicity against human WI38 cells assessed as reduction in cell viability after 24 hrs by crystal violet staining-based colorimetric method; settings: WI-38, 24 h
Procedure, shortened: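 WI-38 cells were grown in DMEM with 10% FBS at 37°C and 5% CO2, then seeded at 1×10^4 cells/well. Serial twofold dilutions were added, three wells per concentration. Viability was read by crystal violet stain, solubilised in 30% acetic acid, at 490 nm. Run in triplicate. IC50 was estimated from dose-response plots.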

[13] = Selectivity index, ratio of IC50 for human WI38 cells to MIC for Mycobacterium tuberculosis RCMB 010126 clinical isolate; assay type: toxicity; settings: read-out: Selectivity Index
Procedure, shortened: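 WI-38 human lung fibroblasts grown in DMEM with 10% FBS at 37°C and 5% CO2, seeded at 1×10^4 cells/well, and exposed to serial two-fold dilutions in triplicate. Viability read by crystal violet stain at 490 nm. IC50 taken from dose-response plots. Ratio uses this IC50 against the MABA MIC for M. tuberculosis.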

Escherichia coli [14] = assay: Potency index, ratio of ciprofloxacin MIC to test compound MIC for Escherichia coli RCMB 010052; assay type: functional
Streptococcus pneumoniae [15] = assay: Potency index, ratio of ampicillin MIC to test compound MIC for Streptococcus pneumoniae RCMB 010010; assay type: functional
Pseudomonas aeruginosa [16] = settings: RCMB 010043, 100 ug/ml
Pseudomonas aeruginosa [17] = settings: RCMB 010043
Pseudomonas aeruginosa [18] = assay: microbe, parasite or virus in culture; settings: RCMB 010043, 24 h, read-out: DIZ
Pseudomonas aeruginosa [19] = assay: microbe, parasite or virus in culture; settings: RCMB 010043, 24 h

Row | SMILES | MIC (Aspergillus fumigatus [1]) [µg/mL] | zone of inhibition at 100 µg/mL (Aspergillus fumigatus [2]) [mm] | zone of inhibition at 100 µg/mL (Candida albicans [3]) [mm] | zone of inhibition at 100 µg/mL (Streptococcus pneumoniae [4]) [mm] | zone of inhibition at 100 µg/mL (Staphylococcus aureus [5]) [mm] | zone of inhibition at 100 µg/mL (Escherichia coli [6]) [mm] | MIC (Candida albicans [7]) [µg/mL] | MIC (Streptococcus pneumoniae [8]) [µg/mL] | MIC (Staphylococcus aureus [9]) [µg/mL] | MIC (Escherichia coli [10]) [µg/mL] | MIC [11] [µg/mL] | inhibition zone (IZ) [12] [mm] | IC50 (WI-38) [µg/mL] | selectivity ratio [13] | Ratio (Escherichia coli [14]) | Ratio (Streptococcus pneumoniae [15]) | DIZ (Pseudomonas aeruginosa [16]) | MIC (Pseudomonas aeruginosa [17]) | zone of inhibition at 100 µg/mL (Pseudomonas aeruginosa [18]) [mm] | MIC (Pseudomonas aeruginosa [19]) [µg/mL]
1 | COc1cc(/C=N/NC(=O)c2ccc(-c3cccc(Cl)c3)nc2C)cc(OC)c1OC | 0.98 (≈ 2.23 µM) | 23.3 | 21.4 | 23.1 | 21.3 | 25.3 | 0.49 (≈ 1.11 µM) | 0.49 (≈ 1.11 µM) | 1.95 (≈ 4.43 µM) | 0.49 (≈ 1.11 µM) | 0.78 (≈ 1.77 µM) | 70.48 | 495 (≈ 1130 µM) | 635 | 2 | 2 | inactive | inactive |  | 
2 | O=C(O)c1cn(C2CC2)c2cc(N3CCNCC3)c(F)cc2c1=O [CIPROFLOXACIN] |  |  |  |  |  | 23.4 |  |  |  | 0.98 (≈ 2.96 µM) |  |  |  |  |  |  |  |  | 20.6 | 1.95 (≈ 5.89 µM)
3 | COc1ccc(OC)c(/C=N/NC(=O)c2ccc(-c3ccc(Cl)cc3)nc2C)c1 | 0.98 (≈ 2.39 µM) | 24.3 | 22.5 | 24.3 | 22.3 | 24.3 | 0.98 (≈ 2.39 µM) | 0.49 (≈ 1.2 µM) | 0.98 (≈ 2.39 µM) | 0.49 (≈ 1.2 µM) | 0.39 (≈ 0.952 µM) | 85.32 | 500 (≈ 1220 µM) | 1280 | 2 | 2 | inactive | inactive |  | 
